Experimental findings from ChEMBL document CHEMBL1122181 (J Med Chem, 1982) are described below.

The source made the active and inactive calls. No cut-off for these calls is given here.

Experiment [1] deals with Mus musculus. The experiment is described as follows: Analgesic activity was determined by writhing test after subcutaneous administration in mice. The format is functional. The settings on record: sc. The gist of the method: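 Phenylquinone-induced writhing; compound given subcutaneously in distilled water. Potency derived by probit analysis, reported with 95% confidence limits.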

Experiment [2] relates to Mus musculus. The experiment is described as follows: Analgesic activity was determined by tail flick assay after subcutaneous administration in mice; Inactive. The format is functional, organism-based.
The test system of experiment [3] is Mus musculus. Kind of experiment: Analgesic activity was determined by tail flick assay after subcutaneous administration in mice. In kind it is functional. The settings on record: sc. The essentials: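 Tail-flick method; compound given subcutaneously in normal saline. Potency derived by probit analysis, reported with 95% confidence limits.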
On the technique in general: Hot-plate and tail-flick tests time the reaction to a heat stimulus.

Usually ED50 stands for the dose at which the effect has come halfway, by size or by number of responders. Consider `CN1CCC23c4c5ccc(OC(C)(C)C)c4O[C@H]2[C@@H](O)C=CC3C1C5` (some centres not stated), for which, in the experiment with Mus musculus [1], the ED50 is 26.8 mg/kg. Further, in the experiment on Mus musculus [2], the ED50 result is “inactive”.
`CN1CCC23CCCCC2C1Cc1ccc(OC(C)(C)C)cc13` (configuration not stated): the figures for the ED50 with Mus musculus [1] and in the experiment with Mus musculus [3] were 5 mg/kg and 5.81 mg/kg, respectively.
Taken in the same sequence, the figures for `COc1ccc2c3c1O[C@H]1[C@@H](O)C=C[C@H]4[C@@H](C2)N(C)CC[C@@]341` [CODEINE] were 2.3 mg/kg and 39 mg/kg.
As for `CN1CC[C@]23CCCC[C@H]2[C@H]1Cc1ccc(O)cc13` [LEVORPHANOL], the ED50 worked out at 0.1 mg/kg in the experiment on Mus musculus [1] and 1.3 mg/kg with Mus musculus [3].
Taken in the same sequence, the figures for `CN1CC[C@]23c4c5ccc(O)c4O[C@H]2[C@@H](O)C=C[C@H]3[C@H]1C5` [MORPHINE] were 0.46 mg/kg and 4.06 mg/kg.
Taken in the same sequence, the figures for `COc1ccc2c(c1)C13CCCCC1C(C2)N(C)CC3` (stereo not drawn) [RACEMETHORPHAN] were 0.64 mg/kg and 6.78 mg/kg.
